Assay results: PMC2854023 (Journal of biomolecular screening, 2010)
Read-outs that look alike come from different tables or passages of the source.

Legend:
human PDE7B1 = human PDE7B1 (Homo sapiens, UniProt Q9NP56); test: Fission yeast 5FOA growth assay, PDE7B-expressing strain; format: cell-based; details: range of concentrations, 48 hours, OD600
Summary of the method: (§1)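 5FOA growth assays, run as in the PDE7A screen, used fission yeast strains expressing human PDE4A1, PDE4B2, PDE4D3 or PDE7B1 from the cgs2 locus. Compound was added over a concentration range, with DMSO kept below 0.2%. Cultures grew 48 h at 30°C. OD600 is the mean of four wells.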

PDE1C = PDE1C (Homo sapiens, UniProt Q14123); test: Fission yeast 5FOA growth assay, PDE1C-expressing strain; format: cell-based; details: data not shown
Summary of the method: (§2)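 Fission yeast 5FOA growth assays used strains each expressing one mammalian PDE, read as OD600. For cGMP-specific PDEs, strains lacked adenylate cyclase and the 5FOA medium contained 30μM to 1mM cGMP.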

[1] = tested on: TNFα release by LPS-treated U937 cells; test: TNFα release assay in PMA-activated, LPS-treated U937 cells; format: cell-based, human; details: for TNFα release, combined with rolipram, 3 hours LPS / TNFα release, combined with rolipram, 20 hours LPS: 10μM each, compared to rolipram alone
Summary of the method: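 U937 cells at 10^6 cells/ml in RPMI 1640 with 10% FBS were primed 17 hr with 300 ng/ml PMA. Aliquots of […] were diluted with equal medium and given 10 μM compound, alone or with rolipram, for 1 hr; vehicle was ethanol with <0.1% DMSO. LPS (25 μg/ml) followed, and supernatant TNFα was measured by ELISA at 3 or 20 h. Values are % of vehicle, 2–6 independent experiments, paired one-tailed t-test.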

PDE2A = PDE2A (Homo sapiens, UniProt O00408); test: Fission yeast 5FOA growth assay, PDE2A-expressing strain; format: cell-based; details: data not shown
PDE2A, sequence (O00408 whole entry, species assumed): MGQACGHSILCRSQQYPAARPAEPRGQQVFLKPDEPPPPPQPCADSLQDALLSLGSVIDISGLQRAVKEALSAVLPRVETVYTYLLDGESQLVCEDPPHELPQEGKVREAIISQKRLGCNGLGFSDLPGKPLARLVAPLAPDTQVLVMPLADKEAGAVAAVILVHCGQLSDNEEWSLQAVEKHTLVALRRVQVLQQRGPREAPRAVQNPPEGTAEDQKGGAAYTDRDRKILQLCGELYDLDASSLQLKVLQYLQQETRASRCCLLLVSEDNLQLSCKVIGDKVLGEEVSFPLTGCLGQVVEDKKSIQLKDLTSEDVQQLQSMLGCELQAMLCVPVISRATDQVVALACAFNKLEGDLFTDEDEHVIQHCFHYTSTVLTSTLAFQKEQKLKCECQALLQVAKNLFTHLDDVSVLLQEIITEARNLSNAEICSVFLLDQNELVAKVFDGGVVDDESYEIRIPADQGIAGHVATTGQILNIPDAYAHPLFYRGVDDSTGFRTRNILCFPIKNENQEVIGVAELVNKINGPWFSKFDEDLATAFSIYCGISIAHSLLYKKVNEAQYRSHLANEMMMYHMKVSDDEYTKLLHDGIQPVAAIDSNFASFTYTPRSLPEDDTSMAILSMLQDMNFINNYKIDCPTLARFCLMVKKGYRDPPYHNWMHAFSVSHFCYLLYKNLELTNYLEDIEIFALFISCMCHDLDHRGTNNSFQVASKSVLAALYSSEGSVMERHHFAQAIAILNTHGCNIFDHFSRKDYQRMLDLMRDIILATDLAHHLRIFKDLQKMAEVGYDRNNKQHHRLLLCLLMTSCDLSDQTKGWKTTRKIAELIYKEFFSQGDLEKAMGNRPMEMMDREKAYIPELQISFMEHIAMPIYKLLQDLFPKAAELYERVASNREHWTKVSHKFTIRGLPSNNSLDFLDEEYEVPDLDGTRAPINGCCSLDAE
Summary of the method: as §2

human PDE4B2 = human PDE4B2 (Homo sapiens, UniProt Q07343); test: Fission yeast 5FOA growth assay, PDE4B2-expressing strain; format: cell-based; details: dose response, 48 hours
Summary of the method: as §1

PDE10A = test: Fission yeast 5FOA growth assay, PDE10A-expressing strain; format: cell-based; details: 40μM compound, data not shown
Summary of the method: as §2

PDE11A = PDE11A (Homo sapiens, UniProt Q9HCR9); test: Fission yeast 5FOA growth assay, PDE11A-expressing strain; format: cell-based; details: data not shown
PDE11A, sequence (Q9HCR9 whole entry, species assumed): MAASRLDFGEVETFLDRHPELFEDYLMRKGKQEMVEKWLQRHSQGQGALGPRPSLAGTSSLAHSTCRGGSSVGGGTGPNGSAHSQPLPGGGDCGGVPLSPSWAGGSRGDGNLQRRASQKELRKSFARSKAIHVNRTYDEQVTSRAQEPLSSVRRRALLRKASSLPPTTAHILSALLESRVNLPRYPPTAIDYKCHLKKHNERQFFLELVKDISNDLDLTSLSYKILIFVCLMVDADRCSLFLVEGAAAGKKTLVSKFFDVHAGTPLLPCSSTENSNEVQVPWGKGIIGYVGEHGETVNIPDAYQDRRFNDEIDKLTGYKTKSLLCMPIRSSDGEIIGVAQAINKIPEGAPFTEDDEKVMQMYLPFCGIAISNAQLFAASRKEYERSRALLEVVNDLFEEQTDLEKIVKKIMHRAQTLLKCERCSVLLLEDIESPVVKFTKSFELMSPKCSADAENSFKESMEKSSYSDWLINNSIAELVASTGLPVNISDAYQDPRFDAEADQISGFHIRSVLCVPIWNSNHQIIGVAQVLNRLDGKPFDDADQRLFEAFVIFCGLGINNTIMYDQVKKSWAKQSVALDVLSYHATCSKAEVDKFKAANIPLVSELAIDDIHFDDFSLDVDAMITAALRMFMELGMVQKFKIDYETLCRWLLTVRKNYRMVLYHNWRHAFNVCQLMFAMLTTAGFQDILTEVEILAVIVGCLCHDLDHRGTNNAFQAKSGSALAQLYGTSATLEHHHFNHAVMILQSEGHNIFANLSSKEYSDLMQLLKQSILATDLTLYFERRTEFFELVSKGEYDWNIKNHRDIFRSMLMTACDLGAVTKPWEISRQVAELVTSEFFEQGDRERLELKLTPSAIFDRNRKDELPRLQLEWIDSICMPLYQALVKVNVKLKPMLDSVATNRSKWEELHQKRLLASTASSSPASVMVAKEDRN
Summary of the method: as §2

human PDE7A1 = human PDE7A1 (Homo sapiens, UniProt Q13946); test: Fission yeast 5FOA growth assay / HTS, PDE7A-expressing strain CHP1189; format: cell-based; details: for stimulation of 5FOA-resistant growth, PDE7A-expressing strain: range of concentrations, 48 hours, OD600; for average OD600 in PDE7A HTS: 20μM compound, 48 hours growth in 5FOA medium, duplicate
human PDE7A1, sequence (Q13946 whole entry): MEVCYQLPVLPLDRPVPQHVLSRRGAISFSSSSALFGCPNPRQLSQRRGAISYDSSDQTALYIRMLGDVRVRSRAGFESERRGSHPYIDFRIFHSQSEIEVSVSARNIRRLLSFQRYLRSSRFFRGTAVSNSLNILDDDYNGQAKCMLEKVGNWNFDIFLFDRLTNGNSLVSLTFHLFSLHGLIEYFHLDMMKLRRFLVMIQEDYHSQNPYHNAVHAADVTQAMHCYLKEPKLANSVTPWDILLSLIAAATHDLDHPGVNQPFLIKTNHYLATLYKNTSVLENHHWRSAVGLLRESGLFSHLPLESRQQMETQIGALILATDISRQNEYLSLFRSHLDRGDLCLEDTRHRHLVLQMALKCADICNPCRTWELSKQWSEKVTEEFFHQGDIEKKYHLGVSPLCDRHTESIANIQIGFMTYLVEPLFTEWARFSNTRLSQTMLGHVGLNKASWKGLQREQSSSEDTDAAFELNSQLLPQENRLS
Summary of the method: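 Fission yeast strain CHP1189 carries human PDE7A in place of cgs2, plus gpa2Δ, pap1Δ and fbp1-ura4/fbp1-lacZ reporters. It was grown to exponential phase in EMM with 2.5 mM cAMP, then resuspended in 5FOA medium at 1 × 10^5 cells/ml. Compounds were mostly at 20μM, in duplicate, with DMSO negative and 5mM cAMP positive controls. Growth was 48 h at 30°C, read as OD600. Per-plate Z scores were combined into a composite Z score.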

PDE8A = PDE8A (Homo sapiens, UniProt O60658); test: Fission yeast 5FOA growth assay, PDE8A-expressing strain; format: cell-based; details: data not shown
Summary of the method: as §2

human PDE4D3 = human PDE4D3 (Homo sapiens, UniProt Q08499); test: Fission yeast 5FOA growth assay, PDE4D3-expressing strain; format: cell-based; details: dose response, 48 hours
human PDE4D3, sequence (Q08499 1-673 isoform Q08499-2): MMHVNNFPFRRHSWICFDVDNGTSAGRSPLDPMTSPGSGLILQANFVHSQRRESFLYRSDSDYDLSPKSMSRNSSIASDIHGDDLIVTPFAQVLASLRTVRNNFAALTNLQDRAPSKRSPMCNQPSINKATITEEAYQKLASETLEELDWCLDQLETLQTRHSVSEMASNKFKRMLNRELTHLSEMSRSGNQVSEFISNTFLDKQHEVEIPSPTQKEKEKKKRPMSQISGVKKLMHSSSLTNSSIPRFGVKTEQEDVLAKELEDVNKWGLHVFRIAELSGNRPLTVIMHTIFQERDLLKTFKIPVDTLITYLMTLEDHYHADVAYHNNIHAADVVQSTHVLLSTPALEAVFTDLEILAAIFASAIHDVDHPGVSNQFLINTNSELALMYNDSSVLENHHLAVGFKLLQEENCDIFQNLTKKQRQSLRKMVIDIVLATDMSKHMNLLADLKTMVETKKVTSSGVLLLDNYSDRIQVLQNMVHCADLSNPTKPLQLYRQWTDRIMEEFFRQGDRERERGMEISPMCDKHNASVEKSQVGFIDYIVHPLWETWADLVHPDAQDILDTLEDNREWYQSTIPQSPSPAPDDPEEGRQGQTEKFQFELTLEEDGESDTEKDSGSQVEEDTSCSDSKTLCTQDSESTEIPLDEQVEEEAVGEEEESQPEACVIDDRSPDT
Summary of the method: as §1

PDE7B = PDE7B (Homo sapiens, UniProt Q9NP56); test: In vitro PDE enzyme assay; format: biochemical; details: for IC50 on PDE7B relative to PDE7A: in vitro enzyme assays, PDE7B vs PDE7A
PDE7B, sequence (Q9NP56 whole entry, species assumed): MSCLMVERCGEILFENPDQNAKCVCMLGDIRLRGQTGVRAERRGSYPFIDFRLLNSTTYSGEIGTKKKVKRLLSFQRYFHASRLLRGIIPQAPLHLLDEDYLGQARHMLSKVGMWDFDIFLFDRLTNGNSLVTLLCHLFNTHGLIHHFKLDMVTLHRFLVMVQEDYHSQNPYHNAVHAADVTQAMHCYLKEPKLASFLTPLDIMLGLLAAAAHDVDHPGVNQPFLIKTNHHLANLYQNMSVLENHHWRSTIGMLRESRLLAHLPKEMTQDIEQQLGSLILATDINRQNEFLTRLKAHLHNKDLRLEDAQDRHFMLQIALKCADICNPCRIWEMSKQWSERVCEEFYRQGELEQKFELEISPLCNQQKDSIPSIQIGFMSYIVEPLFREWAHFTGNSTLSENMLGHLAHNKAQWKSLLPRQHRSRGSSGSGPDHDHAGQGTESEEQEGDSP
Summary of the method: (§3)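 Radiometric PDE assay with 25nM initial 3H-cAMP for 15 min, over which the hydrolysis rate was constant. 3H-AMP was separated by Ba(OH)2 precipitation and remaining cAMP counted by scintillation. PDE7A was commercial; PDE7B was a gift. IC50 is the concentration halving the hydrolysis rate relative to vehicle controls. PDE7B Km came from Michaelis-Menten kinetics, analysed by Lineweaver-Burke and Eadie-Hofstee plots.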

[2] = target: PDE4D catalytic domain (residues 86-413 of PDE4D2) (Homo sapiens, UniProt Q08499); test: In vitro enzyme assay, PDE4D catalytic domain; format: biochemical
PDE4D catalytic domain (residues 86-413 of PDE4D2), sequence (Q08499 388-715): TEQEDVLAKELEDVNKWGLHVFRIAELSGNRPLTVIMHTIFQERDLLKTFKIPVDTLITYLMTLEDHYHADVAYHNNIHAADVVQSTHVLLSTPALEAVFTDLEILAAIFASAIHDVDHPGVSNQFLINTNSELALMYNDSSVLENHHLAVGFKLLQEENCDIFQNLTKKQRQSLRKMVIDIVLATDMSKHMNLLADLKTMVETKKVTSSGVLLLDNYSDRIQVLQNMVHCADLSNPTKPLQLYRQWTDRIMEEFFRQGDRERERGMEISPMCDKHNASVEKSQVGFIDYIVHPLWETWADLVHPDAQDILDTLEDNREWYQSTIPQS
Summary of the method: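 PDE4D catalytic domain (PDE4D2 residues 86-413) was expressed in and purified from E. coli and tested in the 3H-cAMP hydrolysis assay with Ba(OH)2 precipitation. Enzyme was at 16 nM with 25 nM test compound across varying cAMP concentrations. A separate panel used 2μM compound against PDE4A, PDE4B and PDE4D catalytic domains.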

[3] = target: full-length PDE4D2 (residues 1-507) (Homo sapiens, UniProt Q08499); test: In vitro enzyme assay, full-length PDE4D2; format: biochemical; details: data not shown
PDE5A = PDE5A (Homo sapiens, UniProt O76074); test: Fission yeast 5FOA growth assay, PDE5A-expressing strain; format: cell-based; details: data not shown
Summary of the method: as §2

human PDE4A1 = human PDE4A1 (Homo sapiens, UniProt P27815); test: Fission yeast 5FOA growth assay, PDE4A1-expressing strain; format: cell-based; details: dose response, 48 hours
human PDE4A1, sequence (P27815 1-647 isoform P27815-4): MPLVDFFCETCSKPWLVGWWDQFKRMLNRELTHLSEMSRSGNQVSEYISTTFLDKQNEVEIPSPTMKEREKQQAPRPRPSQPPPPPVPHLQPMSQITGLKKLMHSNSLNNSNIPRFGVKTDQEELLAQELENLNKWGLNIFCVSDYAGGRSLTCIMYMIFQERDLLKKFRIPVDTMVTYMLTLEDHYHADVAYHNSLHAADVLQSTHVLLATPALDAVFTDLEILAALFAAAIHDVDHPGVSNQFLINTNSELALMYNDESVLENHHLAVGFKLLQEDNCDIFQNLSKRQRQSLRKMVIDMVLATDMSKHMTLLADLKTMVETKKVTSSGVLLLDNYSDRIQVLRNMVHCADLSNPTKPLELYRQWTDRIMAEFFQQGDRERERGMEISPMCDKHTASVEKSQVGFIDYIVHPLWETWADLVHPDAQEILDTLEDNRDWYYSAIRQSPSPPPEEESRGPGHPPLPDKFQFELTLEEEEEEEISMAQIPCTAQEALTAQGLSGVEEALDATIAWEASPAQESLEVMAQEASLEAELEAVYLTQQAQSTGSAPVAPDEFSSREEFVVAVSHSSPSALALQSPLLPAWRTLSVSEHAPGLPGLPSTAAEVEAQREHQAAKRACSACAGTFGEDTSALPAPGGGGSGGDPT
Summary of the method: as §1

mouse PDE4A1 = target: T1, mouse PDE4A1 (Mus musculus, UniProt O89084); test: Fission yeast HTS, mouse PDE4A1-expressing strain; format: cell-based; details: 20μM
T1 sequence (O89084 1-610 isoform O89084-2): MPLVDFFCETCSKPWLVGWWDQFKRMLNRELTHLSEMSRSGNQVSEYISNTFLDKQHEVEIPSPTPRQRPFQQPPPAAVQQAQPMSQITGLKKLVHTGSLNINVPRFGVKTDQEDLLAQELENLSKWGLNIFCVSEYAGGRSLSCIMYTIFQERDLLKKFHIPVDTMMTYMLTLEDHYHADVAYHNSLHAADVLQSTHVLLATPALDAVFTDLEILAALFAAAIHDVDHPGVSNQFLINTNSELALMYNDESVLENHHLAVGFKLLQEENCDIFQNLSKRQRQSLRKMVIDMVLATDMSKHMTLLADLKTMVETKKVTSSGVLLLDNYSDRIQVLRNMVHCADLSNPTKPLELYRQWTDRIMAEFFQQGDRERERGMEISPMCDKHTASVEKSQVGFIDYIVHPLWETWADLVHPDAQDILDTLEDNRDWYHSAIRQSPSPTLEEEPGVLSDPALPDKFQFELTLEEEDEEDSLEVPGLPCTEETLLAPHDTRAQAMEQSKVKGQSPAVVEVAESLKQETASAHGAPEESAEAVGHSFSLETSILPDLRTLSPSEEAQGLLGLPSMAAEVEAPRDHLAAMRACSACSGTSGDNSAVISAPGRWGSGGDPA

PDE1B = PDE1B (Homo sapiens, UniProt Q01064); test: Fission yeast 5FOA growth assay, PDE1B-expressing strain; format: cell-based; details: data not shown
Summary of the method: as §2

PDE9A = PDE9A (Homo sapiens, UniProt O76083); test: Fission yeast 5FOA growth assay, PDE9A-expressing strain; format: cell-based; details: data not shown
Summary of the method: as §2

PDE3B = PDE3B (Homo sapiens, UniProt Q13370); test: Fission yeast 5FOA growth assay, PDE3B-expressing strain; format: cell-based; details: data not shown
Summary of the method: as §2

PDE7A = PDE7A (Homo sapiens, UniProt Q13946); test: In vitro PDE enzyme assay; format: biochemical
PDE7A, sequence (Q13946 whole entry, species assumed): as the sequence (Q13946 whole entry) above
Summary of the method: as §3

[4] = 10μM, 1 hr pretreatment, vs vehicle-treated control

human PDE7B1, sequence (Q9NP56 whole entry): as the sequence (Q9NP56 whole entry, species assumed) above

Q: How did the “stimulation of 5FOA-resistant growth, PDE7B-expressing strain” value (human PDE7B1) turn out when `N#Cc1sc2sc(C#N)c(-c3ccco3)c2c1N` [BC30, 3-amino-4-(2-furyl) thieno[2,3-b]thiophene-2,5-dicarbonitrile] was run?
A: the best inhibitor of PDE7B

Q: And the “effect on 5FOA growth, PDE1C strain” value (PDE1C)?
A: no effect on growth

Q: What about the “TNFα release, combined with rolipram, 3 hours LPS” value [1] of the same compound?
A: dramatic reduction of TNFα release

Q: And the “TNFα release, combined with rolipram, 20 hours LPS” value [1]?
A: dramatic reduction of TNFα release

Q: What about the “TNFα release, compound alone, 3 hours LPS” value [1, 4] of the same compound?
A: significant reduction in TNFα release

Q: And the “TNFα release, compound alone, 20 hours LPS” value [1, 4]?
A: significant reduction in TNFα release

Q: And the “effect on 5FOA growth, PDE2A strain” value (PDE2A)?
A: no effect on growth

Q: What about the “effect on 5FOA growth, human PDE4B2 strain” value (human PDE4B2) of the same compound?
A: no effect on the growth

Q: And the “OD600 of PDE10A-expressing strain” value (PDE10A)?
A: 0.53

Q: What about the “effect on 5FOA growth, PDE11A strain” value (PDE11A) of the same compound?
A: no effect on growth

Q: What about the “PDE7A inhibition upon rescreening” value (human PDE7A1; 2μM, data not shown) of the same compound?
A: one of the most effective PDE7A inhibitors

Q: And the “rank of Composite Z score in PDE7A HTS” value (human PDE7A1; 20μM screen, 48,176 compounds)?
A: 40

Q: What about the “stimulation of 5FOA-resistant growth, PDE7A-expressing strain” value (human PDE7A1) of the same compound?
A: very potent at low micromolar concentrations

Q: And the “effect on 5FOA growth, PDE8A strain” value (PDE8A)?
A: no effect on growth

Q: What about the “effect on 5FOA growth, human PDE4D3 strain” value (human PDE4D3) of the same compound?
A: no effect on the growth

Q: What about the IC50 (PDE7B) of the same compound?
A: 3.7 µM

Q: And the “effect on Km of PDE7B” value (PDE7B; data not shown)?
A: appears to increase the Km of PDE7B

Q: And the “IC50 on PDE7B relative to PDE7A” value (PDE7B)?
A: four-fold lower IC50 on PDE7A than PDE7B

Q: What about the “effect on Vmax of PDE4D catalytic domain” value ([2]; 25 nM compound, varying cAMP) of the same compound?
A: doubling the Vmax

Q: What about the “effect on cAMP hydrolysis by PDE4D catalytic domain” value ([2]; 2μM compound, data not shown) of the same compound?
A: significantly stimulate cAMP hydrolysis

Q: What about the “concentration producing the maximum increase in PDE4D catalytic domain activity” value ([2]; enzyme concentration 16 nM) of the same compound?
A: 25 nM

Q: And the “effect on activity of full-length PDE4D2” value [3]?
A: neither BC30 nor the other compounds that stimulate the catalytic domain of PDE4D affect the activity of the full-length PDE4D2

Q: And the “effect on 5FOA growth, PDE5A strain” value (PDE5A)?
A: no effect on growth

Q: What about the “effect on 5FOA growth, human PDE4A1 strain” value (human PDE4A1) of the same compound?
A: no effect on the growth

Q: What about the “activity in HTS, mouse PDE4A1 strain” value (mouse PDE4A1) of the same compound?
A: very weak activity

Q: What about the “effect on 5FOA growth, PDE1B strain” value (PDE1B) of the same compound?
A: no effect on growth

Q: And the “effect on 5FOA growth, PDE9A strain” value (PDE9A)?
A: no effect on growth

Q: And the “effect on 5FOA growth, PDE3B strain” value (PDE3B)?
A: no effect on growth

Q: What about the IC50 (PDE7A) of the same compound?
A: 1.1 µM

Q: `Cc1ccc([N+](=O)[O-])cc1S(=O)(=O)N(C)C` [BRL50481, 3-(N,N-dimethylsulfonamido)-4-methyl-nitrobenzene, reference compound] was tested. Which “stimulation of 5FOA-resistant growth, PDE7B-expressing strain” value (human PDE7B1) did it give?
A: rather poor inhibitor of PDE7B, equal to BC11 and BC39, and far less effective than BC30

Q: And the “TNFα release, combined with rolipram, 3 hours LPS” value [1]?
A: modestly enhances the rolipram-mediated reduction of TNFα release

Q: What about the “TNFα release, combined with rolipram, 20 hours LPS” value [1] of the same compound?
A: modestly enhances the rolipram-mediated reduction of TNFα release

Q: And the “stimulation of 5FOA-resistant growth, PDE7A-expressing strain” value (human PDE7A1)?
A: most effective compound for stimulation of 5FOA-resistant growth

Q: And the “IC50 on PDE7B relative to PDE7A” value (PDE7B)?
A: 80 fold

Q: What about the IC50 (PDE7A; read-out: IC50 against PDE7A, in vitro enzyme assay) of the same compound?
A: ~0.15 µM

Q: With `CC(=O)O[C@@H]1CC[C@@]2(C)[C@@H](CC[C@@H]3[C@@H]2CC[C@]2(C)C(=O)CC[C@@H]32)C1` [androsterone acetate] as the compound, how does the “average OD600 in PDE7A HTS” value (human PDE7A1) read?
A: > 0.821

Q: For `C[C@]12CCC(=O)C=C1C=C[C@@H]1[C@@H]2CC[C@@]2(C)[C@H]1CC[C@@]21CCC(=O)O1` [canrenone, reference compound], which “average OD600 in PDE7A HTS” value (human PDE7A1) is on record?
A: > 0.821

Q: For `COc1ccc(C2CNC(=O)C2)cc1OC1CCCC1` (centres unmarked) [rolipram, reference compound], which “TNFα release, compound alone, 20 hours LPS” value [1, 4] is on record?
A: significant reduction in TNFα release
